# Results pooled from the literature.
# Lines come from different studies, so protocols differ.
SMILES,cell line,read-out,mode,method,time,notes,IC50
COc1cc(/C=C/C(=O)/C=C(O)/C=C/c2ccncc2)ccc1O,CHO-K1,cell growth or viability,,MTT,72 h,,13.3 µM
Brc1ccc(Nc2nc(NCCc3ccccc3)nc(NCCc3ccccc3)n2)cc1,SK-BR-3,cell growth or viability,,SRB,72 h,,25.3 µM
O=C(/C=C(/C=C/c1cccnc1)NC1CCCCC1)/C=C/c1cccnc1,CHO-K1,cell growth or viability,,MTT,72 h,,16.8 µM
COc1cc(/C=C/C(=O)/C=C(O)/C=C/c2ccccn2)ccc1O,CHO-K1,cell growth or viability,,SRB,72 h,,30.9 µM
COc1ccccc1/C=C/CNCC(O)COc1ccc2c(c1)[nH]c1ccccc12 (centres unmarked),NCI-H1299,cell growth or viability,,CCK-8,72 h,,3.9 µM
CC(C)(C)Nc1c(-c2ccc([N+](=O)[O-])cc2)nc2ccccn12,Vero,cell growth or viability,,MTT,48 h,,85 µM
COc1cc([C@@H]2c3cc4c(cc3[C@@H](O[C@@H]3O[C@@H]5CO[C@@H](C)O[C@H]5[C@H](O)[C@H]3O)[C@H]3COC(=O)[C@H]23)OCO4)cc(OC)c1O,SMMC-7721,cell growth or viability,,MTT,48 h,,8.12 µM
COc1ccccc1NCC(O)COc1cccc2[nH]c3ccccc3c12 (centres unmarked),NCI-H1299,cell growth or viability,,CCK-8,72 h,,> 100 µM
C(=C\c1c[nH]c2ccccc12)/c1cc(/C=C/c2cccs2)[nH]n1,CHO-K1,cell growth or viability,,MTT,72 h,,0.9 µM
COc1ccccc1OCCNCC(O)COc1cccc2[nH]c3ccccc3c12 (centres unmarked),NCI-H1299,cell growth or viability,,CCK-8,72 h,,32.4 µM
COc1cc(Nc2nccc(-c3cnn4nc(OC)ccc34)n2)cc(C(F)(F)F)c1,COR-L279,cell growth or viability,,ATP luminescence,,,0.21 µM
NS(=O)(=O)OC[C@@H]1C[C@@H](n2ccc3c(N[C@H]4CCc5ccccc54)ncnc32)C[C@@H]1O,NCI-H1299,cell growth or viability,,CCK-8,72 h,,0.9 µM
Cc1ccc2nc(-c3ccc(Cl)cc3)n(Cc3ccccc3)c2c1,human Rhabdomyosarcoma cell,cell growth or viability,,MTT,,,4.83 µM
Cc1ncn2c(=O)n(C)nnc12,D54,cell growth or viability,,resazurin,7 days,,6 µM
O=C(/C=C(O)/C=C/c1ccccn1)/C=C/c1c[nH]c2ccccc12,CHO-K1,cell growth or viability,,MTT,72 h,,22.3 µM
Brc1ccc(Nc2nc(NCc3ccccc3)nc(NCc3ccccc3)n2)cc1,SK-BR-3,cell growth or viability,,SRB,72 h,,20.4 µM
O=C(/C=C(/C=C/c1cccnc1)NCCO)/C=C/c1cccnc1,CHO-K1,cell growth or viability,,MTT,72 h,,> 75 µM
COc1cc(/C=C/C(=O)/C=C(O)/C=C/c2cccc3cnccc23)ccc1O,CHO-K1,cell growth or viability,,SRB,72 h,,32.6 µM
Cc1ccc2nc(-c3ccc(Cl)cc3)n(Cc3ccccc3Cl)c2c1,human Rhabdomyosarcoma cell,cell growth or viability,,MTT,,,41 µM
CC(C)(C)Nc1c(-c2ccccc2N)nc2ccccn12,Vero,cell growth or viability,,MTT,48 h,,90 µM
COc1cccc2c1C(=O)c1c(O)c3c(c(O)c1C2=O)C[C@@](O)(C(=O)CO)C[C@@H]3O[C@H]1C[C@H](N)[C@H](O)[C@H](C)O1,CHO-K1,cell growth or viability,,MTT,72 h,,2.5 µM
CC(C)(C)Nc1c(-c2ccc(N)cc2)nc2ccccn12,Vero,cell growth or viability,,MTT,48 h,,91 µM
O=C(/C=C(O)/C=C/c1c[nH]c2ccccc12)/C=C/c1c[nH]c2ccccc12,CHO-K1,cell growth or viability,,SRB,72 h,,12.1 µM
Cc1ccc2nc(-c3ccccc3O)[nH]c2c1,human Rhabdomyosarcoma cell,cell growth or viability,,MTT,48 h,,6.76 µM
COc1cccc2c1C(=O)c1c(O)c3c(c(O)c1C2=O)C[C@@](O)(C(=O)CO)C[C@@H]3O[C@H]1C[C@H](N)[C@H](O)[C@H](C)O1,CHO-K1,cell growth or viability,,SRB,72 h,,6.2 µM
COc1ccccc1/C=C/CNCC(O)COc1ccncc1 (centres unmarked),NCI-H1299,cell growth or viability,,CCK-8,72 h,,34.1 µM
O=C(/C=C(O)/C=C/c1cccs1)/C=C/c1c[nH]c2ccccc12,CHO-K1,cell growth or viability,,SRB,72 h,,11.1 µM
COc1cc2nccc(Oc3ccc(NC(=O)C4(C(=O)Nc5ccc(F)cc5)CC4)cc3)c2cc1OC,Rh30,cell growth or viability,,,72 h,,5.9 µM
O=C(O)Cc1ccccc1Nc1c(Cl)cccc1Cl,RAW264.7,NO release,inhibitor,,,LPS-stimulated,54.7 µM
C=CCn1c(-c2ccc([N+](=O)[O-])cc2)nc2ccc(C)cc21,human Rhabdomyosarcoma cell,cell growth or viability,,MTT,,,86 µM
COc1cc(/C=C/C(=O)CC(=O)/C=C/c2ccc(O)c(OC)c2)ccc1O,CHO-K1,cell growth or viability,,MTT,72 h,,21.3 µM
CC(C)C[C@H](NC(=O)[C@H](Cc1ccccc1)NC(=O)c1cnccn1)B(O)O,NCI-H1437,cell growth or viability,,ATP luminescence,,,0.013 µM
COc1ccc2c(c1)NC(=O)CN2c1nc(C)nc2c1CCC2,M14,cell growth or viability,,,72 h,,0.0014 µM
O=C1C=C(/C=C/c2cccnc2)N(CCCO)C(c2cccnc2)C1 (centres unmarked),CHO-K1,cell growth or viability,,SRB,72 h,,> 75 µM
O=C(Nc1nnc(-c2cc3ccccc3[nH]2)s1)c1cc2c([nH]c3ccccc32)c(-c2ccc(Cl)cc2)n1,HL-60,cell growth or viability,,MTT,72 h,,9.31 µM
CCOc1ccc(-c2nc3ccc(C)cc3[nH]2)cc1,human Rhabdomyosarcoma cell,cell growth or viability,,MTT,48 h,,76.2 µM
COc1ccccc1/C=C/CNCC(O)COc1cccc2[nH]c3ccccc3c12 (centres unmarked),NCI-H1299,cell growth or viability,,CCK-8,72 h,,7.2 µM
CCN(CC)C(=O)c1ncn2c(=O)n(C)nnc12,D54,cell growth or viability,,resazurin,7 days,,13 µM
CC(C)CNC(=C\C(=O)/C=C/c1cccnc1)/C=C/c1cccnc1,CHO-K1,cell growth or viability,,MTT,72 h,,17.7 µM
Clc1ccc(-c2nc3ccccc3n2Cc2ccccc2)cc1,human Rhabdomyosarcoma cell,cell growth or viability,,MTT,,,31.7 µM
O=C(/C=C(O)/C=C/c1ccc[nH]1)/C=C/c1ccc[nH]1,CHO-K1,cell growth or viability,,SRB,72 h,,11.7 µM
CCSC(=O)c1ncn2c(=O)n(C)nnc12,D54,cell growth or viability,,resazurin,7 days,,8 µM
Cc1ccc2nc(-c3ccc(Cl)cc3Cl)[nH]c2c1,human Rhabdomyosarcoma cell,cell growth or viability,,MTT,48 h,,29.9 µM
Cc1ccc(C(=O)Nc2ccc(Oc3cc4cnn(C)c4cc3-c3cn[nH]c3)c(F)c2)c(=O)n1-c1ccc(F)cc1,MKN-45,cell growth or viability,,ATP luminescence,,,0.028 µM
COc1cc(N2CCC(N3CCN(C)CC3)CC2)ccc1Nc1ncc(Cl)c(Nc2ccccc2S(=O)(=O)C(C)C)n1,Rh30,cell growth or viability,,,72 h,,0.3 µM
O=C(/C=C(O)/C=C/c1ccc2ccccc2n1)/C=C/c1c[nH]c2ccccc12,CHO-K1,cell growth or viability,,SRB,72 h,,43.3 µM
c1ccc2[nH]c(-c3ccncc3)nc2c1,human Rhabdomyosarcoma cell,cell growth or viability,,MTT,48 h,,31.2 µM
